These results are taken from ChEMBL document CHEMBL1145351, “Squalene-derived flexible linkers for bioactive peptides” (Bioorg Med Chem Lett, 2007).

The source made the active and inactive calls. The calls are words filed in the database; no cut-off is given here.

T1 sequence (P32245 whole entry): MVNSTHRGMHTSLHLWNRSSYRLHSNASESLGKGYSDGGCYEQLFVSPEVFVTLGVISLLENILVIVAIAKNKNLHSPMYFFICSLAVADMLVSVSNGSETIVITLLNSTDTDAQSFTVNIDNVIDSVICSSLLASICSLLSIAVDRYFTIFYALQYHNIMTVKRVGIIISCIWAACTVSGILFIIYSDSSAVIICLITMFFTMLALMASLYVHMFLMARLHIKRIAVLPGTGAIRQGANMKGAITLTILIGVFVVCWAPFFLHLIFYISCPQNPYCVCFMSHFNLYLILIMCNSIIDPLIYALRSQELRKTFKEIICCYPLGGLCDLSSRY

The target of one assay is T1, Melanocortin receptor 4 (Homo sapiens, UniProt P32245). The assay can be described thus: Displacement of Eu-NDP-alpha-MSH from human melanocortin 4 receptor expressed in HEK293 cells at 1 pM to 10 uM. The format is cell-based. Put shortly:
(§1)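 HEK293 cells overexpressing hMC4R, plated at 12,000 cells/well and grown 3 days. Incubated 40 min at 37 °C, washed 4 times in Tris-HCl/BSA/NaCl, then enhancement solution added for 30 min at 37 °C before time-resolved Eu read-out. IC50 averaged over n independent experiments, each in quadruplicate.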
For `C#CCCCC(=O)N[C@@H](CO)C(N)=O`, the outcome was inactive.

On to `CC(C)C(O)CCC(C)C(O)CCC(C)C(O)CCC(OCCCCCCn1cc(CCCC(=O)N[C@@H](CO)C(N)=O)nn1)C(C)CCC(O)C(C)CCC(O)C(C)C` (some centres not stated), for which the result was inactive.

In the case of `CC(C)C(O)CCC(C)C(O)CCC(C)C(CCC(O)C(C)CCC(O)C(C)CCC(OCCCCCCn1cc(CCCC(=O)N[C@@H](CO)C(N)=O)nn1)C(C)C)OCCCCCCn1cc(CCCC(=O)N[C@@H](CO)C(N)=O)nn1` (some centres not stated), the outcome was inactive.

The target of the next assay is T1, Melanocortin receptor 4. In words: Displacement of Eu-NDP-alpha-MSH from human melanocortin 4 receptor expressed in HEK293 cells. Type of assay: cell-based. Put shortly:
as §1
One may read the IC50 as the concentration at which inhibition is half-maximal. Low readings indicate inhibition by little substance, high ones a need for much substance. Take `CC(C)C(O)CCC(C)C(O)CCC(C)C(CCC(O)C(C)CCC(O)C(C)CCC(OCCCCCCn1cc(CCCC(=O)N[C@@H](Cc2cnc[nH]2)C(=O)N[C@@H](Cc2ccccc2)C(=O)N[C@@H](CCCNC(=N)N)C(=O)N[C@@H](Cc2c[nH]c3ccccc23)C(N)=O)nn1)C(C)C)OCCCCCCn1cc(CCCC(=O)N[C@@H](Cc2cnc[nH]2)C(=O)N[C@@H](Cc2ccccc2)C(=O)NC(CCCNC(=N)N)C(=O)N[C@@H](Cc2c[nH]c3ccccc23)C(N)=O)nn1` (single isomer, unassigned): the IC50 stood at 400 nM.

`CC(C)C(O)CCC(C)C(O)CCC(C)C(O)CCC(OCCCCCCn1cc(CCCC(=O)N[C@@H](Cc2cnc[nH]2)C(=O)N[C@H](Cc2ccccc2)C(=O)N[C@@H](CCCN=C(N)N)C(=O)N[C@@H](Cc2c[nH]c3ccccc23)C(N)=O)nn1)C(C)CCC(O)C(C)CCC(O)C(C)C` (some centres not stated) registered an IC50 of 3300 nM.

On to `C#CCCCC(=O)N[C@@H](Cc1cnc[nH]1)C(=O)N[C@H](Cc1ccccc1)C(=O)N[C@@H](CCCNC(=N)N)C(=O)N[C@@H](Cc1c[nH]c2ccccc12)C(N)=O`, for which the half-inhibitory concentration (IC50) was 900 nM.

`N=C(N)NCCC[C@H](NC(=O)C(Cc1ccccc1)NC(=O)[C@@H](N)Cc1cnc[nH]1)C(=O)N[C@@H](Cc1c[nH]c2ccccc12)C(=O)O` (stereo in doubt) came in with a half-maximal inhibitory concentration (IC50) of 1100 nM.
